As usually defined, the apparent Kd is the concentration giving half-maximal binding under the conditions of the assay.

This note sets out measurements from the EternaBench riboswitch data.

The data set concerns MS2 coat protein. Kind of data set: apparent Kd, MS2 coat protein; higher = weaker binding; RNA-MaP array; tryptophan 2.4 mM where present. An outline of the steps: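 Stalled E. coli RNA polymerase transcribed each design on Illumina sequencing-chip clusters. The clusters were titrated with SNAP-549-labelled MS2 coat protein, starting at 0.7 or 1.5 nM and doubling up to 3 µM, first without ligand and then with constant ligand, in 100 mM Tris-HCl pH 7.5, 80 mM KCl, 4 mM MgCl2, BSA, DTT, yeast tRNA and Tween-20. Green signal was normalised to red-channel RNA signal and to the control-cluster median Fmax. The apparent Kd is the median of filtered binding-curve fits made for each cluster.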

The mark [1] stands for this setting: designed as: ON switch for tryptophan, no ligand.
The mark [2] stands for this setting: ligand present: tryptophan, designed as: ON switch for tryptophan.
Where [3] appears, read: designed as: OFF switch for tryptophan, no ligand.
The mark [4] stands for this setting: ligand present: tryptophan, designed as: OFF switch for tryptophan.

Consider “UAGUCCGCGACGGCCGCCACUCGCUGAUGCACAUGUGUCCGGGACAUGAGGAUCACCCAUGUUUCGAGGACCGGGUCGAUCCUAA”, for which the “apparent Kd” value runs as follows: under setting [1], 78.2 nM; under setting [2], 57 nM.

With “AAUAAUAAGAAUAACGUACCAGGUGAUCAACGAGGACCGGUACGGCCGCCACUCGAAACAUGAGGAUCACCCAUGUAAUAACAAU”, the “apparent Kd” value was 83.4 nM under setting [3] and 58.3 nM under setting [4].

As for “GGCACAUAGUCGGCCGCCACUAGGGUGUAGUGGAAUAACAUGAGGAUCACCCAUGUAUUUGGGACUAGGACCGGGACUAUGUGCC”, the “apparent Kd” value is, setting by setting: under setting [3], 25.2 nM; under setting [4], 20 nM.

Consider “AGAUUCGACACGGCCGCCACUCGUGACGGAUUUCCGAGUGUCGAACAUGAGGAUCACCCAUGUCCGAGGACCGGGUGUUGAGUCU”, for which the “apparent Kd” value is, setting by setting: under setting [3], 34.1 nM; under setting [4], 522 nM.

As to “GAGUAGAGGACGGCCGCCACUAAACAUGAGGAUCACCCAUGUCGUGAUCCGUUACCUAGAGUAGAUAGGACCGGGUCAUAUAGUC”, the “apparent Kd” value under setting [3] came to 26.4 nM and the “apparent Kd” value under setting [4] came to 21.3 nM.

“GGUUACUCUACGGCCGCCACUGAUUAUUUAUAGUCCUGUACAUAAACAUGAGGAUCACCCAUGUACAGGACCGGGUAGUGUAACC”: the “apparent Kd” value under setting [1] stood at 34.9 nM and the “apparent Kd” value under setting [2] was determined as 35.6 nM.

In the case of “UCGGGCAUAGCGGCCGCCACUGUUUGGCGUGCGGAUGACGGAACAUGAGGAUCACCCAUGUUGUUUAGGACCGGGCUUGCGUCGU”, the “apparent Kd” value under setting [3] was found to be 13.2 nM and the “apparent Kd” value under setting [4] worked out at 15.2 nM.

For the sequence “AGCACAUGAGGAUCACCCAUGUGUCGGUACCGAGGACCGGUACGGCCGCCACUCGCAGGACAUGAGGAUCACCCAUGUGCCGCCG”, the “apparent Kd” value runs as follows: under setting [1], 25.1 nM; under setting [2], 25.4 nM.

As for “ACGCCCGCCUCACAUGAGGAUCACCCAUGUCGAGGACCGGUACGGCCGCCACUCGUCGUCGGUAAUACGGGCGUUGAAUAAUAUA”, the “apparent Kd” value reads like this: under setting [3], 11.5 nM; under setting [4], 49.7 nM.

As to “GGGUCAGGCGCGGCCGCCACUGCGGUGAUGUGACAUGAGGAUCACCCAUGUUGUCAUGUGGCACAUAGGACCGGGCGCCUGGCCC”, the “apparent Kd” value is, setting by setting: under setting [3], 29.2 nM; under setting [4], 31.6 nM.

Regarding “CUACAUUUGUAGAAACCGGUCAACAAUAAUCGAGGACCGGUACGGCCGCCACUCGAUGUAAAAUAAACAUGAGGAUCACCCAUGU”, the “apparent Kd” value runs as follows: under setting [1], 18.1 nM; under setting [2], 19.3 nM.

For the sequence “AACACAUGAGGAUCACCCAUGUUCUCGUGUCGAGGACCGGUACGGCCGCCACUCGGUUCUCGCGAGGAUGGUCAAAGACUAUCCA”, the “apparent Kd” value by setting is: under setting [1], 47.7 nM; under setting [2], 42 nM.

Take “AGAUUCGACACGGCCGCCACUUGGAGUGGCUGCUAGCAUGUUACACAUGAGGAUCACCCAUGUCUAAGGACCGGGUGUUGAGUCU”: the “apparent Kd” value by setting is: under setting [3], 41.1 nM; under setting [4], 216 nM.

As to “AUACAUGAGGAUCACCCAUGUGAUGGCCGGCGAGGACCGGUACGGCCGCCACUCGUGAUCCGUCCUGAAAGCAAAGCUCCCAGCA”, the “apparent Kd” value is 55.2 nM under setting [1] and 122 nM under setting [2].

In the case of “GCAUCCUAGUCGGCCGCCACUGCAACAUGAGGAUCACCCAUGUCUGCAUCUUCAUGAUGCAGUAGCAGGACCGGGACUAGGAUGC”, the “apparent Kd” value is 185 nM under setting [1] and 20.2 nM under setting [2].

Regarding “AAUCAUGGAAACAUGACAUGAGGAUUACUCCGAGGACCGGUACGGCCGCCACUCGCGAGGAGGCGGACAUGAGGAUCACCCAUGU”, the “apparent Kd” value by setting is: under setting [1], 185 nM; under setting [2], 40.2 nM.

As for “UAAUGCAGGUCGGCCGCCACUACAAACAUGAGGAUCACCCAUGUAGUUACUGGGUGAAGUGGCAGUAGGACCGGGACCUGCAUAA”, the “apparent Kd” value is, setting by setting: under setting [1], 289 nM; under setting [2], 342 nM.

Turning to “GCAUCCUAGUCGGCCGCCACUGACAUGAGGAUCACCCAUGUACAUGAGGAUCACCCAUGUUGUAACAGGACCGGGACUAGGAUGC”, the “apparent Kd” value by setting is: under setting [1], 99.7 nM; under setting [2], 49.5 nM.

For “GGCCCGGACUUGGAAUGGGUGUUUCCCUCACGAGGACCGGUACGGCCGCCACUCGAAGACAUGAGGAUCACCCAUGUAGUCGACA”, the “apparent Kd” value by setting is: under setting [3], 44.9 nM; under setting [4], 12.5 nM.

Take “GGUUACUCUACGGCCGCCACUGUAAAGUAAAUAUUAAUGUACAUGACAUGAGGAUCACCCAUGUACAGGACCGGGUAGUGUAACC”: the “apparent Kd” value runs as follows: under setting [1], 42.8 nM; under setting [2], 18.5 nM.

As for “UGCAUUAUACAUGGAUCACCCAUGUAGACACGAGGACCGGUACGGCCGCCACUCGGAAGAGGAAACAUGAGGAUCACCCAUGUGA”, the “apparent Kd” value reads like this: under setting [1], 78.5 nM; under setting [2], 78.2 nM.

For the sequence “UAAUCCGGUCCUCGAUAAUCCUCAUGUAAACGAGGACCGGUACGGCCGCCACUCGAUAACAUGAGGAUCACCCAUGUAAUAAUAA”, the “apparent Kd” value by setting is: under setting [3], 89.5 nM; under setting [4], 46.5 nM.

For the sequence “GUCGGUACGUCGGCAAAGCCGAUGUGCCAGCGAGGACCGGUACGGCCGCCACUCGUACAUGAGGAUCACCCAUGUCCGGUCCGGC”, the “apparent Kd” value under setting [1] was found to be 69.2 nM and the “apparent Kd” value under setting [2] stood at 70.7 nM.

With “CCAUCUUCAUCGGCCGCCACUGAACCAAGGAGACAUGAGGAUCACCCAUGUAUGGGAAACCAUCAUAGGACCGGGAUGAAGGUGG”, the “apparent Kd” value is, setting by setting: under setting [1], 36.1 nM; under setting [2], 30.9 nM.

Turning to “GGCACAUAGUCGGCCGCCACUACUAACACCUCAGACAACAUGAGGAUCACCCAUGUUCCAGAGUGUAGGACCGGGACUAUGUGCC”, the “apparent Kd” value is, setting by setting: under setting [1], 11.6 nM; under setting [2], 10.5 nM.

With “UAUGAGCGCACGGCCGCCACUGUCUUCAUCUGUUUGUCUACAUGAGGAUCACCCAUGUUGGUUUACAGGACCGGGUGCAACUAUG”, the “apparent Kd” value under setting [1] is 27.8 nM and the “apparent Kd” value under setting [2] came out at 22.4 nM.

With “AUAAUUGGGUUAAUUAGUUUUAGGUCCAGUCGAGGACCGGUACGGCCGCCACUCGUUCCGAGAUACAUGAGGAUCACCCAUGUUA”, the “apparent Kd” value runs as follows: under setting [3], 32.9 nM; under setting [4], 34.1 nM.

For the sequence “UUAUAUACUACGGCCGCCACUGAACAUGAGGAUCACCCAUGUAAUGUUCAGACGUCUUUAGACGACAGGACCGGGUAGAAUUAAA”, the “apparent Kd” value under setting [1] worked out at 119 nM and the “apparent Kd” value under setting [2] is 109 nM.

For the sequence “UUCACAUGGUAUGAAUAUACAUACAAGAAACGAGGACCGGUACGGCCGCCACUCGUGCCGGAAACAUGAGGAUCACCCAUGUGUU”, the “apparent Kd” value worked out at 37 nM under setting [3] and 45.4 nM under setting [4].

As to “GAGCGCGUGGACUGGCGUGCUCCGCUCCGUCGAGGACCGGUACGGCCGCCACUCGACAUGAGGAUCACCCAUGUGUGCGCUCGCG”, the “apparent Kd” value worked out at 51.5 nM under setting [3] and 96.3 nM under setting [4].

For “AAGACAUGAGGAUCACCCAUGUCGUGUGAACGAGGACCGGUACGGCCGCCACUCGUUUGAAAAUAAACGAAUGCGGCCUGGGAAA”, the “apparent Kd” value reads like this: under setting [3], 11 nM; under setting [4], 14.2 nM.

As for “CCAUAAGUACCGGUCCUCAGAUCCUCAUGACGAGGACCGGUACGGCCGCCACUCGAAACAUGAGGAUCACCCAUGUAAUAAUAUU”, the “apparent Kd” value runs as follows: under setting [3], 27.9 nM; under setting [4], 21 nM.

Take “UAUUAUCAGUCGGCCGCCACUGACACAUGAGGAUCACCCAUGUAAUUUGGGUUAUAUAUAAAUUACAGGACCGGGACAAAGGCUA”: the “apparent Kd” value reads like this: under setting [3], 358 nM; under setting [4], 295 nM.

“AAUAAACAUGAGGAUCACCCAUGUAGGGUGCGAGGACCGGUACGGCCGCCACUCGGGUGAAAACAUGAGGAUCACCCAUGUAAAA”: the “apparent Kd” value is 200 nM under setting [3] and 363 nM under setting [4].

Turning to “GCAUCCUAGUCGGCCGCCACUGCAACAUGAGGAUCACCCAUGUCAGGCCUCAUGUGUCCUGGUAGCAGGACCGGGACUAGGAUGC”, the “apparent Kd” value under setting [1] was 36.8 nM and the “apparent Kd” value under setting [2] was 29.2 nM.
